Assay results taken from PMC9399017 (European Journal of Drug Metabolism and Pharmacokinetics, 2022).
Values joined by “and” are separate entries in the source; they are usually repeats but may differ in a detail not shown here. Identical values can stand only once.

How the values were obtained:
[1] = system: major CYP isoenzymes, including CYP3A4; settings: in vitro; cited from earlier work
CYP3A = settings: humans; cited from earlier work
[2] = Population pharmacokinetic; format: in vivo, human (patients with advanced cancers); settings: for Duration of constant (zero-order) release into depot, D1, capsule, Estimate (% RSE): hard gelatin capsule
Method in brief: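 Patients took immediate-release capsules or film-coated tablets orally. Sampling was intensive in cycle 1 and sparse for up to 5 cycles. Lithium-heparin blood was processed to plasma within about 30 min, protein-precipitated, and measured by validated LC-MS/MS (2.00‒500 ng/mL; LLOQ 2.00 ng/mL). FOCE-I mixed-effects fits tested 1–3-compartment models with fixed allometric weight exponents and per-cycle interoccasion variability. Percentiles came from bootstrap.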

[3] = between-subject variability, NONMEM estimate
[4] = between-subject variability, bootstrap
[5] = final PopPK model, NONMEM estimate

SMILES: C[C@]12CC[C@@H]3c4ccc(O)cc4C[C@@H](CCCCCCCCC[S+]([O-])CCCC(F)(F)C(F)(F)F)[C@H]3[C@@H]1CC[C@@H]2O (stereo partly drawn) [Fulvestrant, fulvestrant]
- Inhibition of major CYP isoenzymes [1]: did not significantly inhibit
- Change in exposure to a CYP3A substrate (midazolam) (CYP3A): nor did it change the exposure

SMILES: CNC(=O)c1cccc2cc(Oc3ccnc4cc(OCC5(N)CC5)c(OC)cc34)ccc12 [lucitanib]
- Dose proportionality (post hoc ETA versus dose) ([2]; 5 to 30 mg lucitanib, visual inspection): consistent with dose proportionality
- Effect of co-administration of fulvestrant on lucitanib pharmacokinetics ([2]; 17 of 403 patients with concomitant fulvestrant): no effect
- Residual error (proportional), Estimate (% RSE) ([2]; NONMEM estimate): 33.6% (2.30%)
- CL/F BSV (log-proportional), Estimate (% RSE) [2, 3]: 47.8% (5.69%)
- D1 BSV (log-proportional), Estimate (% RSE) [2, 3]: 60.1% (18.6%)
- Vc/F BSV (log-proportional), Estimate (% RSE) [2, 3]: 58.6% (6.97%)
- Vp/F BSV (log-proportional), Estimate (% RSE) [2, 3]: 76.7% (9.10%)
- CL/F BSV (log-proportional), Bootstrap median (2.5th, 97.5th percentile) [2, 4]: 47.5% (42.8%, 53.2%)
- D1 BSV (log-proportional), Bootstrap median (2.5th, 97.5th percentile) [2, 4]: 58.7% (41.3%, 75.8%)
- Vc/F BSV (log-proportional), Bootstrap median (2.5th, 97.5th percentile) [2, 4]: 58.9% (51.3%, 67.5%)
- Vp/F BSV (log-proportional), Bootstrap median (2.5th, 97.5th percentile) [2, 4]: 75.2% (60.0%, 88.8%)
- Residual error (proportional), Bootstrap median (2.5th, 97.5th percentile) ([2]; bootstrap): 33.5% (32.0%, 34.8%)
- Duration of constant release into depot for capsule, D1, Bootstrap median (2.5th, 97.5th percentile) ([2]; capsule, nonparametric bootstrap): 0.812 (0.629, 0.956) h
- Effect of concomitant proton pump inhibitors on lucitanib absorption ([2]; concomitant PPI): no clinically significant effect
- Ratio of F with concomitant PPI/without PPI, 95% CI ([2]; concomitant proton pump inhibitor, n = 152, not significant): 0.83–1.08
- Reduction in F with concomitant PPI (estimated effect size) ([2]; concomitant proton pump inhibitor, not clinically significant): 6.5%
- CL/F and Vc/F correlation, Estimate (% RSE) ([2]; correlation of random effects, NONMEM estimate): 0.596 (6.30%)
- CL/F and Vc/F correlation, Bootstrap median (2.5th, 97.5th percentile) ([2]; correlation of random effects, bootstrap): 0.595 (0.469, 0.721)
- Duration of zero-order release, D1, tablet ([2]; film-coated tablet, final PopPK model): 0.243 h
- Apparent central volume, Vc/F, Estimate (% RSE) [2, 5]: 63.8 (5.08%) L/70 kg
- Apparent distribution clearance, Q/F, Estimate (% RSE) [2, 5]: 6.23 (8.41%) L/h/70 kg
- Apparent peripheral volume, Vp/F, Estimate (% RSE) [2, 5]: 69.1 (6.81%) L/70 kg
- Effect of formulation on D1 (tablet to capsule ratio), Estimate (% RSE) [2, 5]: 0.299 (19.4%)
- First-order absorption rate constant, Ka, Estimate (% RSE) [2, 5]: 4.86 1/h and 4.86 (12.6%) 1/h
- Apparent clearance, CL/F, Estimate (% RSE) ([2]; final PopPK model, NONMEM estimate, oral 5-30 mg QD, 403 patients): 1.90 (2.75%) L/h/70 kg
- Duration of constant (zero-order) release into depot, D1, capsule, Estimate (% RSE) ([2]; final PopPK model): 0.814 (22.2%) h
- Duration of constant (zero-order) release into depot, D1, capsule, Estimate (% RSE) ([2]; final PopPK model, listed as Lucitanib): 0.814 h
- half-life ([2]; human, plasma, oral): 8.58 min
- Apparent central volume, Vc/F, Bootstrap median (2.5th, 97.5th percentile) ([2]; nonparametric bootstrap): 63.4 (57.3, 70.6) L/70 kg
- Apparent distribution clearance, Q/F, Bootstrap median (2.5th, 97.5th percentile) ([2]; nonparametric bootstrap): 6.30 (5.29, 7.72) L/h/70 kg
- Apparent peripheral volume, Vp/F, Bootstrap median (2.5th, 97.5th percentile) ([2]; nonparametric bootstrap): 68.9 (61.0, 79.1) L/70 kg
- Effect of formulation on D1 (tablet to capsule ratio), Bootstrap median (2.5th, 97.5th percentile) ([2]; nonparametric bootstrap): 0.343 (0.178, 0.630)
- First-order absorption rate constant, Ka, Bootstrap median (2.5th, 97.5th percentile) ([2]; nonparametric bootstrap): 4.77 (2.94, 8.21) 1/h
- Apparent clearance, CL/F, Bootstrap median (2.5th, 97.5th percentile) ([2]; nonparametric bootstrap, 1000 replicates): 1.90 (1.80, 2.00) L/h/70 kg
- Variance in Vc/F explained by body weight ([2]; present dataset): 11%
- D1 values, both immediate-release formulations ([2]; tablet and capsule): < 1 h
- D1 shorter for tablets versus capsules ([2]; tablet vs capsule): 70%
